The text below walks through data of ChEMBL document CHEMBL4400548, “Structure-Based in Silico Screening Identifies a Potent Ebolavirus Inhibitor from a Traditional Chinese Medicine Library” (J Med Chem, 2019).

One experiment deals with Ebolavirus. The experiment in a line: Antiviral activity against HIV-1-derived Ebolavirus pseudoparticle infected in human TZM-bl cells after 48 hrs by beta-gal based reporter assay. The class given is functional, organism-based. The note with it: Orthoebolavirus. A digest of the protocol: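 TZM-bl cells were plated at 2 × 10^4 per well 24 h ahead and chilled on ice. EBOVpp (1 in 10 dilution) was spinoculated at 2100g for 30 min at 4 °C, then removed with a PBS wash. Compound (100–0.125 μM) was added in DMEM/5% FBS for 48 h at 37 °C. Cells were fixed in 2% PFA, X-gal stained and imaged for infected/total cells. Triplicate runs; sigmoidal fit for IC50.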

Experiment [1] relates to Ebola virus - Zaire (1995). The experiment in a line: Binding affinity to recombinant Ebola virus Zaire Mayinga-76 Envelope glycoprotein assessed as change in melting temperature up to 500 uM by SYPRO-dye based thermal shift assay.

As usually defined, the IC50 is the point on the concentration scale where inhibition reaches its midpoint. Low readings indicate greater potency in that assay, high ones weaker potency in that assay. Broadly, the IC80 is the point of the concentration-response curve where the effect stands at 80%. Lower therefore signals greater potency.

SMILES strings stand for the structures. The source made the active and inactive calls. No cut-off for these calls is given here.

In the experiment on Ebolavirus, `NC(=O)C1CCN(CCOc2ccc(-c3n[nH]cc3-c3ccccc3)c(O)c2)CC1` registered an IC50 of 3100 nM and an IC80 of 50000 nM. Further, in experiment [1], the outcome was Active.

Regarding `Nc1ccc(SSc2ccc(N)cc2)cc1`, the outcome in experiment [1] was inactive. In the experiment with Ebolavirus, `CN(C)CCOc1ccc(/C(=C(/CCCl)c2ccccc2)c2ccccc2)cc1` [TOREMIFENE] returned a concentration for half-maximal inhibition (IC50) of 90 nM and an 80% effect concentration (IC80) of 3000 nM. Turning to `Cc1[nH]nc(-c2ccc(OCCN3CCC(C(N)=O)CC3)cc2O)c1-c1ccc(Cl)cc1`, in the experiment on Ebolavirus, the IC50 was 50 nM and the 80% effect level (IC80) was put at 390 nM. The result in experiment [1] was Active.

Consider `N#Cc1cc(N)ccc1Sc1cccc(C(F)(F)F)c1`, for which, in experiment [1], the result was inactive. Still for that read-out and setting: the same measure for `O=C(/C=C/C1=Cc2ccccc2OC1)c1ccc(O)cc1`: “inactive”; for `O=C(/C=C/c1cc(Br)cc2c1OCOC2)c1cc(F)ccc1O`: “inactive”; for `COc1ccc(CC(=O)c2c(C)cc(O)cc2O)cc1`: “inactive”.
